In brackets after ≈: the same amount, converted by molar mass. A value given as a limit tells only on which side of the number the result lay.

The test system of one data set is Escherichia coli. Kind of data set: Antibacterial activity against Escherichia coli J53. The format is functional.
Data set [1] concerns Staphylococcus aureus. Nature of the data set: Antibacterial activity against methicillin resistant Staphylococcus aureus MRSA 1094. The format is functional.
In data set [2] the target is DNA polymerase III PolC-type (Bacillus subtilis (strain 168), UniProt P13267). Nature of the data set: Binding affinity to Bacillus subtilis DNA polymerase3C. The method in brief: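 Homogeneous recombinant B. subtilis pol IIIC was assayed in 96-well format on activated calf thymus DNA. Apparent Ki values were determined in a truncated assay lacking the competitor dGTP.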

The test system of data set [3] is Enterococcus faecium. Nature of the data set: Antibacterial activity against Vancomycin resistant Enterococcus faecium VRE 700802. The format is functional.
Data set [4] relates to DNA gyrase (Bacillus subtilis). Kind of data set: Inhibition of Bacillus subtilis gyrase activity.
Data set [5] relates to Staphylococcus aureus. Nature of the data set: Antibacterial activity against Staphylococcus aureus 25293. The format is functional.
The next data set deals with Bacillus subtilis. Kind of data set: Antibacterial activity against Bacillus subtilis BD54. The format is functional.
Another data set deals with Enterococcus faecalis. Kind of data set: Antibacterial activity against Enterococcus faecalis 29212. Format: functional.
Data set [6] concerns Enterococcus faecium. Kind of data set: Antibacterial activity against Enterococcus faecium 19434. The format is functional.
Data set [7] deals with Staphylococcus aureus. Kind of data set: Antibacterial activity against Staphylococcus aureus smith. Format: functional.
The nature of data set [8]: Plasma concentration after 6 hrs in mice administered with 100 mg/kg, iv. The conditions noted are these: Swiss Webster, mouse. Details: dose 100 mg/kg, route intravenous; call rule not given here. The format is ADME, organism-based. In short, it runs like this:
(§1)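 Male Swiss-Webster mice (20–24 g) got a single 100 mg/kg iv tail-vein bolus at 5 mL/kg in DCP vehicle (10% N,N-dimethylacetamide, 10% Cremophor EL in PBS, pH 9.5). Blood was taken from groups of 3 at various times. Plasma was quantified by C18 HPLC with MeCN:H₂O:NEt₃:AcOH (25:74.7:0.2:0.1), 1 mL/min, detection at 282 nm, against a spiked-plasma standard curve linear over 1–40 μg/mL.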

The nature of data set [9]: Cmax in mice at 100 mg/kg, iv. The conditions noted are these: Swiss Webster, mouse, in vivo. Format: ADME, organism-based. Also on record: dose 100 mg/kg, route intravenous. The method in brief:
as §1

The next data set deals with Mus musculus. Kind of data set: Effect on survival of mice after ip infection with Staphylococcus aureus Smith. The format is functional. In short, it runs like this:
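Male Swiss-Webster mice (20–24 g) were given 10⁸ CFU of log-phase S. aureus Smith ip, grown in LB at 37 °C and washed in cold broth. A single iv tail-vein dose was given in DCP vehicle (10% DMA, 10% Cremophor EL in PBS, pH 9.5; 5 mL/kg) 15 min post-infection. Survival was scored at 72 h and ED50 derived.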

Data set [10] has as its target DNA topoisomerase IV (Bacillus subtilis). Kind of data set: Inhibition of Bacillus subtilis topoisomerase IV activity.
Data set [11] can be described thus: Tmax in mice at 100 mg/kg, iv. Format: ADME, organism-based. Also on record: dose 100 mg/kg, route intravenous. Particulars: Swiss Webster, mouse, in vivo. In short, it runs like this:
as §1

Sequence of DNA polymerase III PolC-type (P13267 whole entry, the tested form may be a part): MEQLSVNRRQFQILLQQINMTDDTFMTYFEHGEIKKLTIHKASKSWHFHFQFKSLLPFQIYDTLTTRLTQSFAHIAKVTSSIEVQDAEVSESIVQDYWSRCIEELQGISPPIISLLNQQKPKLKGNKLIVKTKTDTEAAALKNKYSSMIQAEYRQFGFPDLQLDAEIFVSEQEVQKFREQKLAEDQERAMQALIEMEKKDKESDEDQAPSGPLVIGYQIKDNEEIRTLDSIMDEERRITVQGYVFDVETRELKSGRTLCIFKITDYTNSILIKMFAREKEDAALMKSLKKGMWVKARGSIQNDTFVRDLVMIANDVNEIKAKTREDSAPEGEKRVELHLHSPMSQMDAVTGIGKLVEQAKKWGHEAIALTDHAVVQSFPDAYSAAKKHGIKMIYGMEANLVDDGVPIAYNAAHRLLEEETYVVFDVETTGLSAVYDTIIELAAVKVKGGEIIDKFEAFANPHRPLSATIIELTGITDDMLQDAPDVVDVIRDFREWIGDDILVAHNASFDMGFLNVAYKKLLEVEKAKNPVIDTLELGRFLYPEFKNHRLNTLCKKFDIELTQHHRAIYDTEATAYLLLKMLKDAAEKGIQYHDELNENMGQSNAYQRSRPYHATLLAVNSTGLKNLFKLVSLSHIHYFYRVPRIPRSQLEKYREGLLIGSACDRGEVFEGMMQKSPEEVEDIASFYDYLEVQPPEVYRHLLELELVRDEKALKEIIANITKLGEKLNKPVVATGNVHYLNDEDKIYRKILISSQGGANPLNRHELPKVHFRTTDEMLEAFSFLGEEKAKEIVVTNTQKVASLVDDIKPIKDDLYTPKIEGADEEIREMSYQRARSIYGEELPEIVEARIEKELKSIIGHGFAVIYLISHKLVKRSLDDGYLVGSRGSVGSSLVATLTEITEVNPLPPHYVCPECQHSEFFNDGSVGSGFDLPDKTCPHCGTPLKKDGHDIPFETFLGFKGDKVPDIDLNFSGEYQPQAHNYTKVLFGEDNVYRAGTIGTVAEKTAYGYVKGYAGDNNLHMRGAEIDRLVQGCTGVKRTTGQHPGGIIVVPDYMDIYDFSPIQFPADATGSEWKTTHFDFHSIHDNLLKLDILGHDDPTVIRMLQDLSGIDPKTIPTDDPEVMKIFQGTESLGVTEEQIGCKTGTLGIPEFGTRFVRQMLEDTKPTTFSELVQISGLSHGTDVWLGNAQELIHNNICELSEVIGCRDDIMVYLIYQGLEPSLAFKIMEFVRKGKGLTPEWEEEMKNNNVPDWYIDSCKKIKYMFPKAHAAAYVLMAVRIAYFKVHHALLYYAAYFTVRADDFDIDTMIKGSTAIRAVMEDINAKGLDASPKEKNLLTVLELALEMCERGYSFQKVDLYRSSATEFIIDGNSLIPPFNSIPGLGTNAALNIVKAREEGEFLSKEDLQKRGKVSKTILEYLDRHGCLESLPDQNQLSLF

On to `O=C(O)c1cn(C2CC2)c2cc(N3CCNCC3)c(F)cc2c1=O` [CIPROFLOXACIN], for which the minimal inhibitory concentration (MIC) is 0.313 µg/mL (≈ 0.945 µM) against Escherichia coli, 20 µg/mL (≈ 60.4 µM) with Staphylococcus aureus [1], 80 µg/mL (≈ 241 µM) in the data set on Enterococcus faecium [3] and 0.313 µg/mL (≈ 0.945 µM) against Staphylococcus aureus [5]. In addition, the Ki result in [2] is on record as “Not Active”. Moreover, the IC50 in data set [4] was determined as 1.9 µg/mL (≈ 5.73 µM).

With `CCc1cc(Nc2cc(=O)n(CCCCN3CCN(c4c(F)cc5c(=O)c(C(=O)O)cn(C6CC6)c5c4Cl)CC3)c(=O)[nH]2)ccc1C`, the minimal inhibitory concentration (MIC) against Escherichia coli was 20 µg/mL (≈ 30.1 µM); against Staphylococcus aureus [1], 1.25 µg/mL (≈ 1.88 µM); against Bacillus subtilis it was 0.078 µg/mL (≈ 0.117 µM); in the data set with Enterococcus faecalis it was 0.625 µg/mL (≈ 0.94 µM); with Enterococcus faecium [6], 1.25 µg/mL (≈ 1.88 µM); against Staphylococcus aureus [7] it was 0.156 µg/mL (≈ 0.235 µM). The MIC was determined as 0.625 µg/mL (≈ 0.94 µM) against Enterococcus faecium [3] and 0.313 µg/mL (≈ 0.471 µM) in the data set with Staphylococcus aureus [5]. The Ki in data set [2] (read-out: Ki) amounted to 10 nM.

On to `CCc1cc(Nc2cc(=O)n(CCCCN3CCN(c4cc5c(cc4F)c(=O)c(C(=O)O)cn5C4CC4)CC3)c(=O)[nH]2)ccc1C`, for which, in [8], the concentration at 6 h was determined as 0.62 µg/mL. Moreover, the minimum inhibitory concentration (MIC) was above 40 µg/mL with Escherichia coli; 2.5 µg/mL (≈ 3.96 µM) with Staphylococcus aureus [1]; 0.625 µg/mL (≈ 0.991 µM) against Enterococcus faecalis; 1.25 µg/mL (≈ 1.98 µM) in the data set with Enterococcus faecium [6]; 0.41 µg/mL (≈ 0.65 µM) against Mus musculus; 0.625 µg/mL (≈ 0.991 µM) with Enterococcus faecium [3]. The peak concentration (Cmax) in data set [9] is 213 µg/mL. In addition, the results for the half-maximal inhibitory concentration (IC50) in data set [4] and in [10] were 28.4 µg/mL (≈ 45 µM) and 22.9 µg/mL (≈ 36.3 µM), respectively. Further, the Tmax in [11] is 5 min.

As for `CCc1cc(Nc2cc(=O)n(CCCCN3CCN(c4c(F)cc5c(=O)c(C(=O)O)cn(C6CC6)c5c4F)C[C@@H]3C)c(=O)[nH]2)ccc1C`, the MIC is 20 µg/mL (≈ 30.2 µM) in the data set with Escherichia coli; 1.25 µg/mL (≈ 1.89 µM) against Enterococcus faecalis; 1.25 µg/mL (≈ 1.89 µM) with Enterococcus faecium [6]; 0.625 µg/mL (≈ 0.943 µM) against Enterococcus faecium [3]; 0.625 µg/mL (≈ 0.943 µM) against Staphylococcus aureus [5]. Further, the Ki in data set [2] (read-out: Ki) was 4 nM. Further, the median effective dose (ED50) with Mus musculus was found to be 15 mg/kg. The compound further gave a 50% inhibitory concentration (IC50) in data set [4] of 9.2 µg/mL (≈ 13.9 µM).

`CCn1cc(C(=O)O)c(=O)c2ccc(C)nc21` [NALIDIXIC ACID] registered an IC50 in [4] of 34.6 µg/mL (≈ 149 µM).

Turning to `CC(=O)NC[C@H]1CN(c2ccc(N3CCOCC3)c(F)c2)C(=O)O1` [LINEZOLID], the minimum inhibitory concentration (MIC) was above 80 µg/mL against Escherichia coli; 1.25 µg/mL (≈ 3.71 µM) with Staphylococcus aureus [1]; 0.625 µg/mL (≈ 1.85 µM) against Bacillus subtilis; 1.25 µg/mL (≈ 3.71 µM) in the data set with Enterococcus faecalis; 2.5 µg/mL (≈ 7.41 µM) in the data set with Enterococcus faecium [6]; 2.5 µg/mL (≈ 7.41 µM) against Staphylococcus aureus [7]. For the same compound, the MIC against Enterococcus faecium [3] and against Staphylococcus aureus [5] was 1.25 µg/mL (≈ 3.71 µM) in each case. For the same compound, the inhibitory constant (Ki) entry in data set [2] is “Not Active”.

As to `CCc1cc(Nc2cc(=O)n(CCCCN3CCN(c4cc5c(cc4F)c(=O)c(C(=O)O)cn5C4CC4)C[C@@H]3C)c(=O)[nH]2)ccc1C`, the minimal inhibitory concentration (MIC) with Escherichia coli is 40 µg/mL (≈ 62 µM); against Staphylococcus aureus [1], 1.25 µg/mL (≈ 1.94 µM); with Enterococcus faecalis, 0.625 µg/mL (≈ 0.969 µM); in the data set with Enterococcus faecium [6], 1.25 µg/mL (≈ 1.94 µM); against Enterococcus faecium [3], 0.625 µg/mL (≈ 0.969 µM); with Staphylococcus aureus [5] it was 1.25 µg/mL (≈ 1.94 µM). Moreover, the 50% effect level with Mus musculus (ED50) was put at a dose of 30 mg/kg.

On to `CCc1cc(Nc2cc(=O)n(CCCCN3CCN(c4c(F)cc5c(=O)c(C(=O)O)cn(C6CC6)c5c4OC)CC3)c(=O)[nH]2)ccc1C`, for which the MIC was above 40 µg/mL against Escherichia coli; 1.25 µg/mL (≈ 1.89 µM) against Staphylococcus aureus [1]; 0.156 µg/mL (≈ 0.236 µM) against Bacillus subtilis; 1.25 µg/mL (≈ 1.89 µM) against Enterococcus faecalis; 1.25 µg/mL (≈ 1.89 µM) in the data set with Enterococcus faecium [6]; 0.313 µg/mL (≈ 0.474 µM) in the data set on Staphylococcus aureus [7]. Besides, the minimum inhibitory concentration (MIC) in the data set with Enterococcus faecium [3] and against Staphylococcus aureus [5] was 0.625 µg/mL (≈ 0.946 µM) in each case. In addition, the inhibition constant (Ki) in [2] (read-out: Ki) was 14 nM. Also, the ED50 in the data set with Mus musculus was 25 mg/kg.

As for `CCc1cc(Nc2cc(=O)n(CCCCN3CCN(c4cc5c(cc4F)c(=O)c(C(=O)O)cn5C4CC4)C[C@H]3C)c(=O)[nH]2)ccc1C`, the MIC in the data set on Staphylococcus aureus [1] stood at 2.5 µg/mL (≈ 3.88 µM); with Bacillus subtilis, 0.313 µg/mL (≈ 0.485 µM); in the data set with Enterococcus faecalis it was 0.625 µg/mL (≈ 0.969 µM); with Enterococcus faecium [6] it was 0.625 µg/mL (≈ 0.969 µM); in the data set on Enterococcus faecium [3], 0.625 µg/mL (≈ 0.969 µM). In the data set with Mus musculus, this compound gave an ED50 of 20 mg/kg.

The record behind these values is ChEMBL document CHEMBL1138117, “Hybrid antibacterials. DNA polymerase-topoisomerase inhibitors” (J Med Chem, 2006).
